From ChEMBL document CHEMBL3608263, “Identification and optimisation of 4,5-dihydrobenzo[1,2-d:3,4-d]bisthiazole and 4,5-dihydrothiazolo[4,5-h]quinazoline series of selective phosphatidylinositol-3 kinase alpha inhibitors” (Bioorg Med Chem Lett, 2015) come the findings set out here.

For data set [1], the system named is Rattus norvegicus. In words: Dose normalized AUC in Sprague-Dawley rat at 3 mg/kg, po. It counts as ADME, organism-based. Particulars: in vivo; call rule not given here. The method in brief:
(§1)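 Female Sprague-Dawley rats, conscious, permanently cannulated, with free access to food. Dosed 1.0 mg kg-1 intravenously and 3.0 mg kg-1 orally. Blood levels sampled from 5 minutes to 48 h post dose.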

A short description of data set [2]: Oral bioavailability in Sprague-Dawley rat at 3 mg/kg. It counts as ADME, organism-based. Particulars: in vivo. The method in brief: as §1
Data set [3] concerns Rattus norvegicus. Put plainly: Dose normalized AUC in Sprague-Dawley rat at 1 mg/kg, iv. The data set is classed as ADME, organism-based. Particulars: in vivo. In a few lines:
as §1

A short description of data set [4]: Volume of distribution at steady state in Sprague-Dawley rat at 1 mg/kg, iv and 3 mg/kg, po. Particulars: in vivo, read-out: Vdss. The data set is classed as ADME, organism-based. The method in brief: as §1
Data set [5] is described as follows: Permeability across apical to basolateral side in human Caco2 cells. The data set is classed as ADME, cell-based. Particulars: Caco-2, read-out: permeability.
The nature of data set [6]: Permeability across basolateral to apical side in human Caco2 cells. The data set is classed as ADME, cell-based. Particulars: Caco-2, read-out: permeability. (Caco-2 monolayers are a common model of the intestinal barrier.)
Data set [7] in a line: Solubility of the compound at pH 6.8 by high throughput equilibrium method. Particulars: buffer. It counts as physicochemical.
Data set [8] in a line: Plasma concentration in athymic nude mouse xenografted with Rat1-myr-p110alpha tumor at 50 mg/kg, po measured up to 8 hrs. It counts as ADME, organism-based. In a few lines: (§2)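 Female athymic mice bearing subcutaneous Rat1-myr-p110α xenografts were given one oral dose of 50 mg kg-1, as suspension or solution. At set time points, groups of n = 4 were sacrificed. Tumors were flash-frozen, pulverized and analysed by Western blot for Ser473 p-Akt. Compound was quantified in plasma in parallel.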

Another data set relates to Plasma. In words: Drug uptake in plasma of athymic nude mouse xenografted with Rat1-myr-p110alpha tumor at 50 mg/kg, po measured at 8 hrs. It counts as ADME, organism-based. Particulars: in vivo. The method in brief:
as §2

Data set [9] in a line: Plasma concentration in athymic nude mouse xenografted with Rat1-myr-p110alpha tumor at 50 mg/kg, po measured after 16 hrs. It counts as ADME, organism-based. In a few lines:
as §2

Converted amounts (≈) assume the structure as drawn.

The term bioavailability denotes dose-corrected exposure relative to a reference, in per cent. A lower bioavailability goes with little systemic uptake. As for `Cc1nc(NC(=O)N2CCC[C@H]2C(N)=O)sc1-c1ccnc(C(C)(C)C)n1`, the AUC/dose came to 199 nmol·h/L with Rattus norvegicus [1] and 1128 nmol·h/L in the data set on Rattus norvegicus [3]. The compound also yielded a bioavailability in data set [2] of 18%. Also, the Vd in data set [4] stood at 1.3 L/kg.
Consider `Cc1nc(NC(=O)N2CCC[C@H]2C(N)=O)sc1-c1csc(C(C)(C)C)n1`, for which the AUC/dose stood at 70 nmol·h/L in the data set with Rattus norvegicus [1] and 561 nmol·h/L with Rattus norvegicus [3]. The same compound returned a bioavailability in data set [2] of 2%. Besides, in data set [4], the Vd was found to be 2 L/kg. For the same compound, in [5], the Papp A→B came out at 12.3 ×10⁻⁶ cm/s. In data set [6], the Papp B→A was 15.6 ×10⁻⁶ cm/s.
Broadly, the thermodynamic solubility is the concentration in solution at equilibrium with solid. Take `CC(C)(C)c1nc2c(s1)CCc1nc(NC(=O)N3CCC[C@H]3C(N)=O)sc1-2`: the AUC/dose was determined as 1585 nmol·h/L in the data set with Rattus norvegicus [1] and 4132 nmol·h/L in the data set with Rattus norvegicus [3]. The same compound registered a bioavailability in data set [2] of 39%. The Vd in [4] stood at 0.4 L/kg. This compound also had a thermodynamic solubility in [7] of 65 µM (≈ 26.4 µg/mL).
For `NC(=O)[C@@H]1CCCN1C(=O)Nc1nc2c(s1)-c1nc(CC3CC3)sc1CC2`, the thermodynamic solubility in data set [7] is 55 µM (≈ 22.2 µg/mL).
In [7], `CC(C)(C)c1nc2c(s1)CCc1nc(NC(=O)N3CCC[C@@]3(C)C(N)=O)sc1-2` came in with a thermodynamic solubility of 310 µM (≈ 130 µg/mL). Also, the Papp A→B in [5] amounted to 12.1 ×10⁻⁶ cm/s. Besides, in data set [6], the Papp B→A came to 15.6 ×10⁻⁶ cm/s.
In data set [7], `CC(C)(C)c1nc2c(s1)CCc1nc(NC(=O)N3CC[C@@H]4C[C@@]43C(N)=O)sc1-2` showed a solubility (thermodynamic) of 351 µM (≈ 147 µg/mL).
On the same count and under the same terms, under `C[C@H]1CCN(C(=O)Nc2nc3c(s2)-c2nc(C(C)(C)C)sc2CC3)[C@@H]1C(N)=O` stands under 4 µM.
Same read-out and setting: as for `C[C@@H]1CCN(C(=O)Nc2nc3c(s2)-c2nc(C(C)(C)C)sc2CC3)[C@@H]1C(N)=O`, the figure is 9 µM (≈ 3.78 µg/mL).
In data set [8], `C[C@@H]1CCN(C(=O)Nc2nc3c(s2)-c2nc(C(C)(C)C(F)(F)F)sc2CC3)[C@@H]1C(N)=O` yielded a concentration at 8 h of over 1000 nM. The thermodynamic solubility in data set [7] turned out to be 14 µM (≈ 6.63 µg/mL).
For `CN(C)C[C@@H]1CCN(C(=O)Nc2nc3c(s2)-c2nc(C(C)(C)C)sc2CC3)[C@@H]1C(N)=O`, the AUC/dose worked out at 531 nmol·h/L in the data set with Rattus norvegicus [1] and 956 nmol·h/L with Rattus norvegicus [3]. In addition, the bioavailability in [2] worked out at 56%. Moreover, the Vd in [4] was 24 L/kg. Besides, the Papp A→B in [5] came out at 0.76 ×10⁻⁶ cm/s. For the same compound, the Papp B→A in data set [6] worked out at 6.87 ×10⁻⁶ cm/s.
Regarding `CC(C)(C)c1ncc2c(n1)-c1sc(NC(=O)N3CCC[C@H]3C(N)=O)nc1CC2`, the thermodynamic solubility in [7] came out at 125 µM (≈ 50.1 µg/mL).
With `CC(C)(C)c1ncc2c(n1)-c1sc(NC(=O)N3CCC[C@@]3(C)C(N)=O)nc1CC2`, in [7], the solubility (thermodynamic) was found to be 60 µM (≈ 24.9 µg/mL). Moreover, in data set [5], the Papp A→B amounted to 3.4 ×10⁻⁶ cm/s. For the same compound, in [6], the Papp B→A came out at 25.5 ×10⁻⁶ cm/s.
As to `CC(C)(C)c1ncc2c(n1)-c1sc(NC(=O)N3CC[C@@H]4C[C@@]43C(N)=O)nc1CC2`, the Drug uptake result in the data set with Plasma was “Active”. Also, the values for the AUC/dose in the data set with Rattus norvegicus [1] and with Rattus norvegicus [3] were 13599 nmol·h/L and 16472 nmol·h/L, respectively. In data set [2], this compound yielded a bioavailability of 83%. Further, in data set [4], the Vd is 0.6 L/kg. This compound also came in with a thermodynamic solubility in data set [7] of 51 µM (≈ 21 µg/mL). This compound had a concentration at 16 h in data set [9] of 1000 nM.
Regarding `C[C@@H]1CCN(C(=O)Nc2nc3c(s2)-c2nc(C(C)(C)C)ncc2CC3)[C@@H]1C(N)=O`, the results for the AUC/dose in the data set on Rattus norvegicus [1] and in the data set with Rattus norvegicus [3] were 1874 nmol·h/L and 5241 nmol·h/L, respectively. The bioavailability in [2] came out at 36%. Moreover, the Vd in data set [4] was 0.5 L/kg. For the same compound, the thermodynamic solubility in [7] amounted to 71 µM (≈ 29.4 µg/mL). The Papp A→B in data set [5] is 3.4 ×10⁻⁶ cm/s. Further, the Papp B→A in [6] is 21.7 ×10⁻⁶ cm/s.
As to `C[C@@H]1CCN(C(=O)Nc2nc3c(s2)-c2nc(C(C)(C)C(F)(F)F)ncc2CC3)[C@@H]1C(N)=O`, the thermodynamic solubility in [7] was 9 µM (≈ 4.22 µg/mL).
Same read-out and setting: as for `CN(C)C[C@@H]1CCN(C(=O)Nc2nc3c(s2)-c2nc(C(C)(C)C)ncc2CC3)[C@@H]1C(N)=O`, the figure is 276 µM (≈ 126 µg/mL).
Take `CN(C)C[C@@]1(C(N)=O)CCCN1C(=O)Nc1nc2c(s1)-c1nc(C(C)(C)C)ncc1CC2`: the AUC/dose in the data set on Rattus norvegicus [1] worked out at 1116 nmol·h/L; in the data set on Rattus norvegicus [3], 1444 nmol·h/L. The compound also returned a bioavailability in data set [2] of 77%. For the same compound, the Vd in data set [4] was 3.2 L/kg. In [7], this compound gave a thermodynamic solubility of over 1000 µM. The Papp A→B in data set [5] came to 5.2 ×10⁻⁶ cm/s. Moreover, the Papp B→A in data set [6] was 15.8 ×10⁻⁶ cm/s.
`CN(C)[C@@H]1C[C@@H](C(N)=O)N(C(=O)Nc2nc3c(s2)-c2nc(C(C)(C)C)ncc2CC3)C1` returned a thermodynamic solubility in data set [7] of 500 µM (≈ 222 µg/mL).
Regarding `Cc1nc(NC(=O)N2CCC[C@H]2C(N)=O)sc1-c1ccnc(C(C)(C)C(F)(F)F)c1` [ALPELISIB], the Papp A→B in data set [5] stood at 3.8 ×10⁻⁶ cm/s. Further, the Papp B→A in [6] was 18.3 ×10⁻⁶ cm/s.
